The target of test [1] is Kappa-type opioid receptor (Homo sapiens) (UniProt P41145). Conditions: CHO-K1, at 10 µM.
The target of test [2] is Mu-type opioid receptor (Homo sapiens) (UniProt P35372). The settings on record: CHO-K1, at 10 µM.
The target in test [3] is T1, Delta-type opioid receptor (Homo sapiens, UniProt P41143). The test is described as follows: Displacement of [3H]-enkephalin from human delta opioid receptor transfected in CHOK1 cells at 10 uM after 60 mins relative to control. The format is cell-based. The settings on record: CHO-K1. (In general: In a radioligand displacement assay an active substance lowers the binding of a labelled ligand.)
T1 sequence (P41143 whole entry): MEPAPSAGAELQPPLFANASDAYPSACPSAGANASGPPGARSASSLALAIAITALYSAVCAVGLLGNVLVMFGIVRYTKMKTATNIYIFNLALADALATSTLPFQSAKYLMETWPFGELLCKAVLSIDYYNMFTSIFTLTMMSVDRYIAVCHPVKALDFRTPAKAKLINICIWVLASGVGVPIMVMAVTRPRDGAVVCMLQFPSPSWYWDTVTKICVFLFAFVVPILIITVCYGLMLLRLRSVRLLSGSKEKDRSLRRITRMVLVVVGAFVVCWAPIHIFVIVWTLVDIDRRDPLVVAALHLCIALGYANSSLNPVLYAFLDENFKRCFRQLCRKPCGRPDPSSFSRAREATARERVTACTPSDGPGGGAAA

Test [4] addresses Cannabinoid receptor 2 (Homo sapiens) (UniProt P34972). The test is described as follows: Displacement of [3H]-CP55940 from human recombinant CB2 receptor transfected in HEK293 cells at 10 uM after 90 mins relative to control. The format is cell-based.
Test [5] has as its target Cannabinoid receptor 1 (Homo sapiens) (UniProt P21554). Put plainly: Displacement of [3H]-CP55940 from human recombinant CB1 receptor transfected in HEK293 cells at 10 uM after 90 mins relative to control. It is filed as cell-based.
The target of test [6] is T1, Delta-type opioid receptor. Put plainly: Agonist activity at human delta opioid receptor transfected in CHOK1 cells after 60 mins by [35S]GTPgammaS binding assay. On the technique in general: Binding of GTPγS marks nucleotide exchange on a G protein.
For test [7], the target named is T1, Delta-type opioid receptor. The test is described as follows: Agonist activity at human delta opioid receptor transfected in CHOK1 cells after 60 mins by [35S]GTPgammaS binding assay relative to control. The format is functional, cell-based. Conditions: CHO-K1. The method in brief:
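[35S]GTPγS functional assay on membranes from CHO-K1 cells stably expressing δ-opioid receptor; diluted compound incubated with membrane at predetermined protein level plus 0.05 nM [35S]GTPγS, 60 min at room temperature. Terminated by vacuum filtration through GF/C filters, 10 washes 50 mM Tris-HCl pH 7.4, scintillation counting. Basal binding defined as binding with GTPγS buffers.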

The target in test [8] is T1, Delta-type opioid receptor. Put plainly: Displacement of [3H]-enkephalin from human delta opioid receptor transfected in CHOK1 cells after 60 mins. It is filed as cell-based, CHO-K1.

For orientation: inhibition means the drop in the measured response relative to a control, in per cent. By EC50 is commonly meant the concentration at which the effect is half-maximal. As a reminder, the Emax is the maximal effect, on the per cent scale that the assay sets. The term IC50 denotes the point on the concentration scale where inhibition reaches its midpoint. High values mean lower potency, low ones higher potency. By Ki is commonly meant a measure of affinity in units of concentration, obtained from inhibition or displacement.

Sequence of Kappa-type opioid receptor (Homo sapiens) (P41145 whole entry): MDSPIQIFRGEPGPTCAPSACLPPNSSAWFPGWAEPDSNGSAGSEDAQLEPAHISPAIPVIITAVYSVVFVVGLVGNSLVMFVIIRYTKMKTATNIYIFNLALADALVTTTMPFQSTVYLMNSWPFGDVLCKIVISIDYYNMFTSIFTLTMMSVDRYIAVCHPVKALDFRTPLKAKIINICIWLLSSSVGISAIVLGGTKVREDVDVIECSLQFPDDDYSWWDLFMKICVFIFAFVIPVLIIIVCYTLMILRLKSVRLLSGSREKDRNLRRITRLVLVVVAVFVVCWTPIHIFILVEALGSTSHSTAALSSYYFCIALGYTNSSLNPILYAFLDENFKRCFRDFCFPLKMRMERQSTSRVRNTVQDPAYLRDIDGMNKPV
Sequence of Mu-type opioid receptor (Homo sapiens) (P35372 whole entry): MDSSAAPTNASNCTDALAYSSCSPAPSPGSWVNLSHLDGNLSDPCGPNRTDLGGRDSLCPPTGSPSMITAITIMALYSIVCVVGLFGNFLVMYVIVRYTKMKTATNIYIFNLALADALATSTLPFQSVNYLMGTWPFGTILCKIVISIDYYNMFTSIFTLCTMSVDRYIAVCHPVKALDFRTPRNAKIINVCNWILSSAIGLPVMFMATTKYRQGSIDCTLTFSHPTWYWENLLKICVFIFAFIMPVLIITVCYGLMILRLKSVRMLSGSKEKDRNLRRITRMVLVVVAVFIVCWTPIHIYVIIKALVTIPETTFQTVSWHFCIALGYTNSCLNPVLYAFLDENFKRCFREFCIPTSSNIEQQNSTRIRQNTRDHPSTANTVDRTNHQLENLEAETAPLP
Sequence of Cannabinoid receptor 1 (Homo sapiens) (P21554 whole entry): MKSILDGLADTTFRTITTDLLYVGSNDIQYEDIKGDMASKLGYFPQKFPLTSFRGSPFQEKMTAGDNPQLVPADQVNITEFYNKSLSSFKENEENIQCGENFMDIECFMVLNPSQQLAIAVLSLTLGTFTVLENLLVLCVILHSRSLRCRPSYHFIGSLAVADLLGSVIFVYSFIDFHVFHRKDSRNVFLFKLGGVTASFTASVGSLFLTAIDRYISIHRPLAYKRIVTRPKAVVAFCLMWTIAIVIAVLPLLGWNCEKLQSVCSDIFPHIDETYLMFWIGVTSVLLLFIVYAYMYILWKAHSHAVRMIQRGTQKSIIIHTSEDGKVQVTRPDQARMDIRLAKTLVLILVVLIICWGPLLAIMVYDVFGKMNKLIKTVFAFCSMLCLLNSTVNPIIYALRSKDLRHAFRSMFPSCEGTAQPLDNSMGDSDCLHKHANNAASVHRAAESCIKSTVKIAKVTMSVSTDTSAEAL
Sequence of Cannabinoid receptor 2 (Homo sapiens) (P34972 whole entry): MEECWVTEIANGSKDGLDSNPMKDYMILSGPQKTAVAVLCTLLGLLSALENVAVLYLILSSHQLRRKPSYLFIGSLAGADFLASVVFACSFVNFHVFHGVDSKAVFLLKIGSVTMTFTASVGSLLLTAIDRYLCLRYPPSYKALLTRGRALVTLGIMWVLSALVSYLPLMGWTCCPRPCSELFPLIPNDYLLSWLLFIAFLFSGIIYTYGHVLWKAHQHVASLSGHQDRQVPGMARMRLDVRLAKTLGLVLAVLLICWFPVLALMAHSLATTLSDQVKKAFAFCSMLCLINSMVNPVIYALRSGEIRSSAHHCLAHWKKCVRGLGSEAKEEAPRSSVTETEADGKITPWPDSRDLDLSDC

As for `COc1cc(O)c2c(c1)CC(=O)CCCC/C=C/C[C@@H](C)OC2=O`, the inhibition in test [1] stood at 11.4%; in test [2], 22.4%; in test [3] it was 44.7%; in test [4], 44.5%.
Consider `C[C@@H]1C[C@H]2O[C@@H]2/C=C\C=C\C(=O)Cc2c(Cl)c(O)cc(O)c2C(=O)O1`, for which the inhibition amounted to 84.9% in test [2], 13% in test [4] and 30.7% in test [5].
As for `C[C@@H]1C/C=C/CCCCC(=O)Cc2cc(O)cc(O)c2C(=O)O1`, the inhibition in test [1] came out at 24.7%; in test [2], 8.7%; in test [3], 45.7%.
For `CCCCCCC(C)(C)c1ccc([C@@H]2C[C@H](O)CC[C@H]2CCCO)c(O)c1`, the inhibition in test [4] came out at 90.3%; in test [5], 88.8%.
In turn, `COc1cc(O)c2c(c1)CC(=O)CCCC(=O)CCC[C@@H](C)OC2=O` yielded a half-maximal effective concentration (EC50) in test [6] of 0.239 µM. Also, the inhibition in test [1] was found to be 32.7%; in test [2] it was 24%; in test [3] it was 54.9%; in test [4], 46.3%. This compound came in with an Emax in test [7] of 2400%. Moreover, the half-inhibitory concentration (IC50) in test [8] stood at 14.6 µM. In addition, affinity in test [8] was put at a Ki of 7.31 µM.
On to `C[C@@H]1CCCC(=O)CCCC(=O)Cc2cc(O)cc(O)c2C(=O)O1`, for which the inhibition turned out to be 8.1% in test [1], 41.3% in test [2], 27.7% in test [4] and 47.4% in test [5].
